In ChEMBL document CHEMBL6177937, “Design, synthesis, and biological evaluation of novel thiazole derivatives as PI3K/mTOR dual inhibitors” (RSC Med Chem, 2024):

Assays:
[1] = system: SW-620; test: Growth inhibition of human SW620 cells at 10 uM measured after 48 hrs by SRB assay relative to control; type: functional; details: read-out: GI
How it was run: (§1)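 Single-dose NCI screen at 10 μM: 48 h exposure at 37°C, 5% CO2; adherent cells fixed in cold TCA (final 10%), suspension cells in TCA (final 16%); SRB stain solubilized in 10 mM Trizma base, absorbance 515 nm; percent growth inhibition calculated relative to untreated control and time-zero plates.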

[2] = system: A549; test: Growth inhibition of human A549 cells at 10 uM measured after 48 hrs by SRB assay relative to control; type: functional; details: A549, read-out: GI
How it was run: (§2)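 NCI screen: cells seeded at […] per well and preincubated 24 h (37°C, 5% CO2). Compound stocks in DMSO, tested at a single 10 μM. Exposure 48 h. Adherent cells fixed with cold TCA (10% final), suspension cells with 16% TCA. SRB stain read at 515 nm. Percent growth inhibition reported against time-zero and untreated controls.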

[3] = system: HT-29; test: Growth inhibition of human HT-29 cells at 10 uM measured after 48 hrs by SRB assay relative to control; type: functional; details: HT-29, read-out: GI; how it was run: as §2
[4] = system: NCI-H460; test: Growth inhibition of human NCI-H460 cells at 10 uM measured after 48 hrs by SRB assay relative to control; type: functional; details: NCI-H460, read-out: GI; how it was run: as §2
[5] = system: HCT-116; test: Growth inhibition of human HCT-116 cells at 10 uM measured after 48 hrs by SRB assay relative to control; type: functional; details: read-out: GI; how it was run: as §2
[6] = system: Panel NCI-60 (60 carcinoma cell lines); test: Antiproliferative activity against human NCI-60 cells assessed as growth inhibition at 10 uM measured after 48 hrs by SRB assay relative to control; type: functional; details: read-out: GI; how it was run: as §2
[7] = system: MCF7; test: Growth inhibition of human MCF7 cells at 10 uM measured after 48 hrs by SRB assay relative to control; type: functional; details: read-out: GI; how it was run: as §2
[8] = system: RPMI-8226; test: Growth inhibition of human RPMI-8226 cells at 10 uM measured after 48 hrs by SRB assay relative to control; type: functional; details: RPMI-8226, read-out: GI; how it was run: as §1
[9] = system: OVCAR-3; test: Growth inhibition of human OVCAR-3 cells at 10 uM measured after 48 hrs by SRB assay relative to control; type: functional; details: OVCAR-3, read-out: GI; how it was run: as §2
[10] = system: NCI-H322M; test: Growth inhibition of human NCI-H322M cells at 10 uM measured after 48 hrs by SRB assay relative to control; type: functional; details: read-out: GI; how it was run: as §2
[11] = system: KM12; test: Growth inhibition of human KM12 cells at 10 uM measured after 48 hrs by SRB assay relative to control; type: functional; details: KM12, read-out: GI; how it was run: as §2
[12] = system: UO-31; test: Growth inhibition of human UO-31 cells at 10 uM measured after 48 hrs by SRB assay relative to control; type: functional; details: read-out: GI; how it was run: as §1
[13] = system: ACHN; test: Growth inhibition of human ACHN cells at 10 uM measured after 48 hrs by SRB assay relative to control; type: functional; details: read-out: GI; how it was run: as §2
[14] = system: RXF 393; test: Growth inhibition of human RXF 393 cells at 10 uM measured after 48 hrs by SRB assay relative to control; type: functional; details: read-out: GI; how it was run: as §1
[15] = system: HL-60; test: Cytotoxicity against human HL-60 cells assessed as reduction in cell viability measured after 24 hrs by MTT assay; type: functional, cell-based; details: HL-60, 24 h
How it was run: (§3)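 MTT viability with 24 h incubation in 96-well plates. Five semi-log concentrations from 0.01 to 100 μM. Formazan absorbance read at 570 nm, with 690 nm background subtracted. Run in triplicate. IC50 obtained by sigmoidal dose-response fitting. Cells are leukemia HL-60(TB) and normal lymphocytes (PCS-800-017).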

[16] = Cytotoxicity against human PCS-800-017 cells assessed as reduction in cell viability measured after 24 hrs by MTT assay; type: toxicity, cell-based; how it was run: as §3

SMILES: CCOc1cc(/C=N/Nc2nc(-c3ccc(Br)cc3)cs2)ccc1OCc1ccccc1
- inhibition of growth at 10 µM [1]: 76.1%
- inhibition of growth at 10 µM [2]: 76.4%
- inhibition of growth at 10 µM [3]: 73.9%
- inhibition of growth at 10 µM [4]: 78.6%
- inhibition of growth at 10 µM [5]: 70.9%
- inhibition of growth at 10 µM [6]: 31.8%

SMILES: Cc1c(/C=N/Nc2nc(-c3cccc([N+](=O)[O-])c3)cs2)c(=O)n(-c2ccccc2)n1C
- inhibition of growth at 10 µM [6]: 16.2%

SMILES: COc1cc(/C=N/Nc2nc(-c3cccc([N+](=O)[O-])c3)cs2)ccc1OCc1ccccc1
- inhibition of growth at 10 µM [6]: 28.8%

SMILES: O=[N+]([O-])c1cccc(-c2csc(N/N=C/c3ccc4c(c3)OCO4)n2)c1
- inhibition of growth at 10 µM [6]: 18.2%

SMILES: O=[N+]([O-])c1cc(/C=N/Nc2nc(-c3ccccc3)cs2)ccc1Cl
- inhibition of growth at 10 µM [7]: 89.9%
- inhibition of growth at 10 µM [8]: 85.1%
- inhibition of growth at 10 µM [9]: 96.2%
- inhibition of growth at 10 µM [10]: 83.1%
- inhibition of growth at 10 µM [6]: 21.5%
- inhibition of growth at 10 µM [11]: 86.6%

SMILES: CCOc1cc(/C=N/Nc2nc(-c3ccccc3)cs2)ccc1OCc1ccccc1
- inhibition of growth at 10 µM [12]: 48.1%
- inhibition of growth at 10 µM [6]: 14.5%

SMILES: C(=N\Nc1nc(-c2ccccc2)cs1)/c1ccc(OCc2ccccc2)cc1
- inhibition of growth at 10 µM [6]: 13.1%
- inhibition of growth at 10 µM [13]: 79.8%

SMILES: COc1cc(/C=N/Nc2nc(-c3ccc(Cl)cc3)cs2)ccc1OCc1ccccc1
- inhibition of growth at 10 µM [7]: 45%
- inhibition of growth at 10 µM [6]: 16.5%

SMILES: CCOc1cc(/C=N/Nc2nc(-c3ccc(Cl)cc3)cs2)ccc1OCc1ccccc1
- inhibition of growth at 10 µM [1]: 76.2%
- inhibition of growth at 10 µM [2]: 87.4%
- inhibition of growth at 10 µM [4]: 88.8%
- inhibition of growth at 10 µM [5]: 87.5%
- inhibition of growth at 10 µM [6]: 37.1%

SMILES: CCOc1cc(/C=N/Nc2nc(-c3ccccc3)cs2)ccc1O
- inhibition of growth at 10 µM [6]: 36.9%

SMILES: COc1cc(/C=N/Nc2nc(-c3ccccc3)cs2)ccc1OCc1ccccc1
- inhibition of growth at 10 µM [6]: 19.1%

SMILES: O=[N+]([O-])c1cccc(-c2csc(N/N=C/c3ccc(Cl)c([N+](=O)[O-])c3)n2)c1
- inhibition of growth at 10 µM [6]: 36%

SMILES: CCOc1cc(/C=N/Nc2nc(-c3cccc([N+](=O)[O-])c3)cs2)ccc1OCc1ccccc1
- inhibition of growth at 10 µM [14]: 79.2%
- inhibition of growth at 10 µM [6]: 23.9%

SMILES: Cc1c(/C=N/Nc2nc(-c3ccc(Br)cc3)cs2)c(=O)n(-c2ccccc2)n1C
- inhibition of growth at 10 µM [6]: 9.82%

SMILES: O=[N+]([O-])c1cccc(-c2csc(N/N=C/c3ccc(OCc4ccccc4)cc3)n2)c1
- inhibition of growth at 10 µM [6]: 18.5%

SMILES: COc1cccc2c1C(=O)c1c(O)c3c(c(O)c1C2=O)C[C@@](O)(C(=O)CO)C[C@@H]3O[C@H]1C[C@H](N)[C@H](O)[C@H](C)O1 [DOXORUBICIN]
- IC50 [15]: 0.45 µM
- IC50 at 24 h [16]: 12.5 µM
